Experimental data from ChEMBL document CHEMBL4024777, “Discovery of LY3104607: A Potent and Selective G Protein-Coupled Receptor 40 (GPR40) Agonist with Optimized Pharmacokinetic Properties to Support Once Daily Oral Treatment in Patients with Type 2 Diabetes Mellitus” (J Med Chem, 2018).
Active and inactive are the calls of the source. The rule behind the calls is not given here.

Columns and labels:
Rattus norvegicus [1] = assay: Antidiabetic activity in po dosed Zucker fa/fa rat assessed as reduction in blood glucose AUC administered for 1 day followed by OGTT at 1 hr after compound dosing and measured 60 mins post glucose challenge by oral glucose tolerance test; assay type: functional
How it was run: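 Male Zucker fa/fa rats, 10 weeks old, were dosed orally at 1, 3 and 10 mg/kg. The OGTT was run 1 h after dosing with an oral glucose challenge of 2 g/kg. The glucose AUC was calculated, and a dose-response curve gave the ED90.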

Rattus norvegicus [2] = assay: Antidiabetic activity in po dosed Zucker fa/fa rat assessed as reduction in blood glucose AUC administered daily for 21 days followed by OGTT at 1 hr after compound dosing and measured 60 mins post glucose challenge by oral glucose tolerance test; assay type: functional
[3] = Initial plasma concentration in Beagle dog at 1 mg/kg, iv; assay type: ADME, organism-based, Canis lupus familiaris
[4] = Cmax in Beagle dog at 100 mg/kg, po; assay type: ADME, organism-based, Canis lupus familiaris; parameters: dose 100 mg/kg, route oral; conditions: in vivo
3T3-L1 = assay: Induction of adipogenesis in mouse 3T3L1 cells; assay type: functional, cell-based
How it was run: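 Adipogenesis was assessed in 3T3-L1 cells.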

[5] = Cmax in Sprague-Dawley rat at 100 mg/kg, po; assay type: ADME, organism-based; parameters: dose 100 mg/kg, route oral; conditions: in vivo
[6] = target: Free fatty acid receptor 1 (Rattus norvegicus) (UniProt Q8K3T4); assay: Agonist activity at GPR40 in Sprague-Dawley rat islets assessed as glucose-stimulated insulin secretion levels at 10 uM in presence of 11.2 mM glucose by ELISA (reference value: 6.24 ng/ml)
Free fatty acid receptor 1 (Rattus norvegicus), sequence (Q8K3T4 whole entry): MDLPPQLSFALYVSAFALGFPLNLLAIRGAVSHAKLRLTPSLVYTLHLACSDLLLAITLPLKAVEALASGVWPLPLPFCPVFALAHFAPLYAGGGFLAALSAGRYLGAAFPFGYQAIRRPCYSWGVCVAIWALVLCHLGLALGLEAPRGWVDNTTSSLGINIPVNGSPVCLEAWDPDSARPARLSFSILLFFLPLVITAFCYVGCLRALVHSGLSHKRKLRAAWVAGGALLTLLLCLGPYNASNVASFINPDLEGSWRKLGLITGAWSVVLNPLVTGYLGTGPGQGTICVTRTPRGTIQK

Rattus norvegicus [7] = assay: Antidiabetic activity in Zucker fa/fa rat assessed as reduction in blood glucose AUC at 1 to 10 mg/kg, po administered for 1 day followed by OGTT at 1 hr after compound dosing and measured 60 mins post glucose challenge by oral glucose tolerance test; assay type: functional, organism-based
How it was run: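 Male Zucker fa/fa rats, 10 weeks old, were dosed orally with 1, 3 or 10 mg/kg, alongside a reference GPR40 agonist as positive control. The OGTT was run 1 h after dosing with a 2 g/kg oral glucose load. Blood glucose was sampled at 0, 10, 20, 40 and 60 min, with the legend also listing 120 min. Glucose AUC was assessed on day 1.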

[8] = AUC (0 to 24 hrs) in Beagle dog at 30 mg/kg, po; assay type: ADME, organism-based, Canis lupus familiaris; parameters: dose 30 mg/kg, time < 24 hr, route oral; conditions: in vivo
[9] = Clearance in Beagle dog at 1 mg/kg, iv; assay type: ADME, organism-based, Canis lupus familiaris; conditions: in vivo
[10] = Tmax in Sprague-Dawley rat at 10 mg/kg, po; assay type: ADME, organism-based; conditions: in vivo
[11] = target: Free fatty acid receptor 1 (Rattus norvegicus) (UniProt Q8K3T4); assay: Agonist activity at GPR40 in Sprague-Dawley rat islets assessed as glucose-stimulated insulin secretion levels at 3 uM in presence of 11.2 mM glucose by ELISA (reference value: 6.24 ng/ml)
[12] = target: Voltage-gated inwardly rectifying potassium channel KCNH2 (Homo sapiens, UniProt Q12809); assay: Inhibition of human ERG at 100 uM
Voltage-gated inwardly rectifying potassium channel KCNH2, sequence (Q12809 whole entry): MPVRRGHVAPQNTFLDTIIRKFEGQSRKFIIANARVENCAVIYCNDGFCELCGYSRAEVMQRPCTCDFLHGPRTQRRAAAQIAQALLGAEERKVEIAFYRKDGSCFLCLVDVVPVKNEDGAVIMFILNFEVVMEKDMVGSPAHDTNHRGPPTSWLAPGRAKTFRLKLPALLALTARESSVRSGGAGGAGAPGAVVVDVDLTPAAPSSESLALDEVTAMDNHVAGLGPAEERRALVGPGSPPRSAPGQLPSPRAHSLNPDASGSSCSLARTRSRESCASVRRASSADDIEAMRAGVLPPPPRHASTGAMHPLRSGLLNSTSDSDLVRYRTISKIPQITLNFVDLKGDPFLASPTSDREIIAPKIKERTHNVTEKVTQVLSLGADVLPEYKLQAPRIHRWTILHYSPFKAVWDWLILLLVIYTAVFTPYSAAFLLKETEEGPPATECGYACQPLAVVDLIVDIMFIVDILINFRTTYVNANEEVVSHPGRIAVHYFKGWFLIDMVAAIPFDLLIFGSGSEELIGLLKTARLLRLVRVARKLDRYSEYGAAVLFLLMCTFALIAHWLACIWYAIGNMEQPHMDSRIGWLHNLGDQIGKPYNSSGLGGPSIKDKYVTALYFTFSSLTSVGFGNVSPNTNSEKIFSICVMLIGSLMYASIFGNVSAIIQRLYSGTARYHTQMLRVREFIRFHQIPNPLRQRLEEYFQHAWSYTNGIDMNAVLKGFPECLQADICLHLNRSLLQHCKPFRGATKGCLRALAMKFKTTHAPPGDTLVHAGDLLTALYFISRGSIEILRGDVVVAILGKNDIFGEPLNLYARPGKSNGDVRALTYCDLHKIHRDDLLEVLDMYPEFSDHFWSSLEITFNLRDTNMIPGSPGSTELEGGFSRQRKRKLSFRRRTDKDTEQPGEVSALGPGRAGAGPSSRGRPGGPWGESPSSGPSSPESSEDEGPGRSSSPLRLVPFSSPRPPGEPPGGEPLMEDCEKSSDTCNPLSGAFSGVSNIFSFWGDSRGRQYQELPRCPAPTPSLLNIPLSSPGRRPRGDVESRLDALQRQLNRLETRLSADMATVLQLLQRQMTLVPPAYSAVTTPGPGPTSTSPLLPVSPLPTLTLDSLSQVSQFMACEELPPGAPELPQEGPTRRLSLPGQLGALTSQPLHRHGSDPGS

[13] = target: Free fatty acid receptor 1 (Rattus norvegicus) (UniProt Q8K3T4); assay: Agonist activity at GPR40 in Sprague-Dawley rat islets assessed as potentiation of glucose-stimulated insulin secretion at 1 to 10 uM in presence of […] glucose by ELISA
[14] = Volume of distribution at steady state in Sprague-Dawley rat at 1 mg/kg, iv; assay type: ADME, organism-based; conditions: in vivo, read-out: Vdss
[15] = AUC (0 to 24 hrs) in Sprague-Dawley rat at 1 mg/kg, po; assay type: ADME, organism-based; parameters: time < 24 hr, dose 1 mg/kg, route oral; conditions: in vivo
[16] = target: T1, Free fatty acid receptor 1 (Homo sapiens, UniProt O14842); assay: Agonist activity at human GPR40 receptor expressed in HEK293 cells assessed as increase in intracellular calcium flux after 2.5 hrs measured over 3 mins in presence of 0.1% serum albumin by calcium 4 dye-based FLIPR assay; assay type: functional, cell-based
T1 sequence (O14842 whole entry): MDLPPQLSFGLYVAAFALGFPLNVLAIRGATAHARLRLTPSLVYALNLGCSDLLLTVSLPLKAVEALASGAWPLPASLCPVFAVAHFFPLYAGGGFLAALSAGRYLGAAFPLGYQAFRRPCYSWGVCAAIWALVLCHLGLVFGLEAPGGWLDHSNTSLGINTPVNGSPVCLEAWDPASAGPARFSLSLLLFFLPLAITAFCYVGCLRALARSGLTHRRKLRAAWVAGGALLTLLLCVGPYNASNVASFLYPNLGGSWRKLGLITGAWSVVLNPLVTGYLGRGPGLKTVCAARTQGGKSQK

[17] = target: Free fatty acid receptor 1 (Rattus norvegicus) (UniProt Q8K3T4); assay: Agonist activity at GPR40 in Sprague-Dawley rat islets assessed as glucose-stimulated insulin secretion levels at 1 uM in presence of 11.2 mM glucose by ELISA (reference value: 6.24 ng/ml)
[18] = AUC (0 to 24 hrs) in Sprague-Dawley rat at 100 mg/kg, po; assay type: ADME, organism-based; parameters: dose 100 mg/kg, time < 24 hr, route oral; conditions: in vivo
[19] = Drug metabolism in rat hepatocytes assessed as glucuronidation; assay type: ADME, cell-based, Hepatocyte
[20] = target: T1, Free fatty acid receptor 1; assay: Agonist activity at human PK-tagged GPR40 expressed in HEK293 cells assessed as EA-tagged beta-arrestin recruitment after 90 mins in presence of 1 % heat inactivated FBS by beta-galactosidase reporter gene assay; assay type: cell-based
[21] = AUC (0 to 24 hrs) in Sprague-Dawley rat at 1 mg/kg, iv; assay type: ADME, organism-based; parameters: dose 1 mg/kg, time < 24 hr, route intravenous; conditions: in vivo
[22] = target: T2, Peroxisome proliferator-activated receptor alpha (Homo sapiens) (UniProt Q07869); assay: Displacement of [3H]-agonist from human PPARalpha expressed in baculovirus infecetd Sf9 cells system up to 30 uM after 10 hrs in presence of DR2 by scintillation proximity assay
T2 sequence (whole entry): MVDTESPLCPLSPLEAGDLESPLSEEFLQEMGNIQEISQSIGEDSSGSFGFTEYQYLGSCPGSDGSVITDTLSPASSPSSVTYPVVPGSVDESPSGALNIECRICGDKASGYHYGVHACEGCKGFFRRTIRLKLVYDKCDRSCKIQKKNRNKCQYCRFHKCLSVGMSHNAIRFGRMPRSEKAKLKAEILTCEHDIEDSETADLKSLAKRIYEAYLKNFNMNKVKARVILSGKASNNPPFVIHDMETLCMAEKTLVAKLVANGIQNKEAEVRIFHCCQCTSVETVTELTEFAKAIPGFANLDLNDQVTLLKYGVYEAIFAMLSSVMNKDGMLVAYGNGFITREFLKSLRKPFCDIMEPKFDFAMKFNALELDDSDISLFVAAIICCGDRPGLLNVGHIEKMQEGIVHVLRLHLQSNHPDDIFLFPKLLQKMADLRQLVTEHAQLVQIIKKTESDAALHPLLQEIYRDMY
How it was run: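 PPAR alpha, delta and gamma binding and functional activity were each tested at concentrations up to 30 µM.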

[23] = Drug metabolism in dog hepatocytes assessed as glucuronidation; assay type: ADME, cell-based, Canis lupus familiaris, Hepatocyte
Cytochrome P450 3A4 = Cytochrome P450 3A4 (Homo sapiens, UniProt P08684); assay: Inhibition of human CYP3A4; assay type: ADME
Cytochrome P450 3A4, sequence (P08684 whole entry): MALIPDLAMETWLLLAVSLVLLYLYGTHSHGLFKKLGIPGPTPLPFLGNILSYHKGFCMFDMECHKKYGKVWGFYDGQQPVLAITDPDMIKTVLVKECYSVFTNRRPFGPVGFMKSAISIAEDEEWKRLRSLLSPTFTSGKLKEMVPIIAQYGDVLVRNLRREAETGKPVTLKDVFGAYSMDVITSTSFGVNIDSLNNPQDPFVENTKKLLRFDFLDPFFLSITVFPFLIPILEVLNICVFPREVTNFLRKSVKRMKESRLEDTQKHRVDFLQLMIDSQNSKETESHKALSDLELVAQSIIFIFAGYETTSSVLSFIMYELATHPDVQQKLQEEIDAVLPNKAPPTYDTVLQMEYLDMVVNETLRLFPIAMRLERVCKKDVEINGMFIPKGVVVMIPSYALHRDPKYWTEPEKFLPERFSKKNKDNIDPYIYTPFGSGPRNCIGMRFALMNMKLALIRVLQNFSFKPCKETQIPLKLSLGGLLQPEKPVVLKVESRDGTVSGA

[24] = Drug metabolism in rat hepatocytes assessed as metabolite-A formation; assay type: ADME, cell-based, Hepatocyte
[25] = target: T1, Free fatty acid receptor 1; assay: Agonist activity at human GPR40 receptor expressed in HEK293 cells assessed as increase in intracellular calcium flux after 2.5 hrs measured over 3 mins by calcium 4 dye-based FLIPR assay relative to linoleic acid; assay type: functional, cell-based; parameters: Activity: concentration or dose not given beside the values
How it was run: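 Human GPR40 calcium flux was read on FLIPR. Percent stimulation is expressed against the response to 100 uM linoleic acid.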

[26] = AUC (0 to 24 hrs) in Beagle dog at 1 mg/kg, iv; assay type: ADME, organism-based, Canis lupus familiaris; parameters: time < 24 hr, dose 1 mg/kg, route intravenous; conditions: in vivo
[27] = Initial plasma concentration in Sprague-Dawley rat at 1 mg/kg, iv; assay type: ADME, organism-based
[28] = Cmax in Sprague-Dawley rat at 10 mg/kg, po; assay type: ADME, organism-based; parameters: dose 10 mg/kg, route oral; conditions: in vivo
[29] = Tmax in Beagle dog at 300 mg/kg, po; assay type: ADME, organism-based, Canis lupus familiaris; conditions: in vivo
How it was run: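 Dogs dosed orally at 30, 100 or 300 mg/kg, N = 2 per dose.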

[30] = Half life in Sprague-Dawley rat at 1 mg/kg, iv; assay type: ADME, organism-based; conditions: in vivo
Cytochrome P450 2D6 = Cytochrome P450 2D6 (Homo sapiens, UniProt P10635); assay: Inhibition of human CYP2D6; assay type: ADME
Cytochrome P450 2D6, sequence (P10635 whole entry): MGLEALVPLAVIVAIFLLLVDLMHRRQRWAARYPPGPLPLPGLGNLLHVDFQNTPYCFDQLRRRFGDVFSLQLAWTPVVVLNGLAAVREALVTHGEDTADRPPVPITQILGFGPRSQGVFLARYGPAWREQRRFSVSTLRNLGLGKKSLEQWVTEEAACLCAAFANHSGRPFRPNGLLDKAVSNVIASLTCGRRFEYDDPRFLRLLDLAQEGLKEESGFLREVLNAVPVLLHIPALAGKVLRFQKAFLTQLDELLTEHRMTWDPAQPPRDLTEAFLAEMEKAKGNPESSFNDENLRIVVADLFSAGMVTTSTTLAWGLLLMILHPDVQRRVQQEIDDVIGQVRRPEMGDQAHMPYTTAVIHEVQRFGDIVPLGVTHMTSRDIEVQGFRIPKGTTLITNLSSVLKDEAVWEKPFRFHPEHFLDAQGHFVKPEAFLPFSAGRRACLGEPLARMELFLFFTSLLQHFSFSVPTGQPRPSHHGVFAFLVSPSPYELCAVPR

Cytochrome P450 2C9 = Cytochrome P450 2C9 (Homo sapiens, UniProt P11712); assay: Inhibition of human CYP2C9; assay type: ADME
Cytochrome P450 2C9, sequence (P11712 whole entry): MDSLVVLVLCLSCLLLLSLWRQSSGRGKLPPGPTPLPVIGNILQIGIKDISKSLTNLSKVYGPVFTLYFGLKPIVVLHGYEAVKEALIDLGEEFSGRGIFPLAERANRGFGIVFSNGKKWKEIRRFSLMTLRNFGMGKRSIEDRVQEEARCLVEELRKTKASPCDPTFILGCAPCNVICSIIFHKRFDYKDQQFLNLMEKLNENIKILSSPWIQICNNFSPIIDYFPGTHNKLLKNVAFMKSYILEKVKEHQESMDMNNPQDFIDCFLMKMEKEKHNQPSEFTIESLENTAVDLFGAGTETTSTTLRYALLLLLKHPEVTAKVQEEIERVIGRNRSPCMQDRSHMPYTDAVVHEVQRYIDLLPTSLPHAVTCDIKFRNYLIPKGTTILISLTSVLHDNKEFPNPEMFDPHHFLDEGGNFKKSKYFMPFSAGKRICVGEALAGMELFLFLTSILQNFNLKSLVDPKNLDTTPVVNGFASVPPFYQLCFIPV

## CC#C[C@@H](CC(=O)O)c1ccc(OCc2ccc3nc(-c4c(C)cccc4C)nn3c2)cc1
Rattus norvegicus [1]
  ED90: 4.1 mg/kg
Rattus norvegicus [2]
  ED90: 5 mg/kg
[3]
  C0: 8240 ng/mL
[4]
  Cmax: 260000 ng/mL
3T3-L1
  Activity: inactive
[5]
  Cmax: 208000 ng/mL
[6]
  Activity: 19.4 ng/mL
Rattus norvegicus [7]
  Activity: Active
[8]
  AUC(0-t) at 24 h: 120 µg·h/mL
[9]
  clearance: 0.601 mL/min/kg
[10]
  Tmax: 4 h
[11]
  Activity: 20.2 ng/mL
[12]
  inhibition (INH): Not Active
[13]
  Activity: inactive
[14]
  Vd: 0.33 L/kg
[15]
  AUC(0-t) at 24 h: 11.7 µg·h/mL
[16]
  Activity: Active
[17]
  Activity: 17.1 ng/mL
[18]
  AUC(0-t) at 24 h: 2870 µg·h/mL
[19]
  Drug metabolism: Metabolite_Detected
[20]
  EC50: 0.108 µM
[21]
  AUC(0-t) at 24 h: 12.7 µg·h/mL
[22]
  Activity: inactive
[23]
  Drug metabolism: Metabolite_Detected
Cytochrome P450 3A4
  IC50: > 60 µM
[24]
  Drug metabolism: Metabolite_Detected
[25]
  Activity: 54%
[26]
  AUC(0-t) at 24 h: 27.3 µg·h/mL
[27]
  C0: 4340 ng/mL
[28]
  Cmax: 23700 ng/mL
[29]
  Tmax: 6 h
[30]
  half-life: 3.98 h
Cytochrome P450 2D6
  IC50: > 60 µM
Cytochrome P450 2C9
  IC50: > 60 µM
